Calls of active or inactive are those of the source. The calls are words filed in the database; no cut-off is given here. Peptide text beside a SMILES is read from it. * marks the point of attachment. Cbz = O=C(OCc1ccccc1)*
Tests used:
H9c2 [1] = assay: Cytoprotective activity against TBHP-induced necrosis in rat H9c2 cells incubated for 4 hrs by LDH release assay; format: functional, cell-based; conditions: H9c2, 4 h
How it was run: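 Rat cardiomyoblast H9c2 cells treated with TBHP (300 μM) with or without test compound; necrotic cell death quantified by LDH release assay.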

H9c2 [2] = assay: Cytotoxicity against rat H9c2 cells at 30 uM; format: cell-based; conditions: h9c2, 30 µM
HL-60 [3] = assay: Cytoprotective activity against H2O2-induced necrosis in human HL60 cells incubated for 1 hr followed by H2O2 stimulation by LDH release assay; format: functional, cell-based; conditions: HL-60, 1 h
How it was run: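 Necrosis of HL-60 cells induced by H2O2 and quantified as lactate dehydrogenase release from the cytosol; IC50 derived.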

HL-60 [4] = assay: Cytoprotective activity against H2O2-induced necrosis in human HL60 cells assessed as increase in cell viability at 1 to 5 mM incubated for 1 hr followed by H2O2 stimulation measured after 3 hrs by Alamar blue assay; format: functional, cell-based
How it was run: (§1)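 HL-60 cells treated with H2O2 (100 μM, 3 h) with or without various cell death inhibitors (cyclophilin D, PARP-1, necroptosis, autophagy). Viability read by AlamarBlue.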

Heart [5] = assay: Cardioprotective activity against Langendorff isolated Sprague-Dawley rat heart ischemia-reperfusion injury model assessed as suppression of creatine kinase release at 3 uM administered for 10 mins as infusion followed by 30 mins of global ischemia and 60 mins of reperfusion; format: functional, tissue-based
How it was run: (§2)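 Isolated rat hearts perfused in Langendorff mode with Krebs-Henseleit buffer. Compound (HCl salt) added to the perfusate for 10 min before no-flow global ischemia of 30 min, then 60 min reperfusion with flow restored. Left ventricular developed pressure recovery taken as heart function; creatine kinase released from myocardium taken as membrane integrity marker.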

Heart [6] = assay: Cardioprotective activity against Langendorff isolated Sprague-Dawley rat heart ischemia-reperfusion injury model assessed as improvement in LVDP at 3 uM administered for 10 mins as infusion followed by 30 mins of global ischemia and 60 mins of reperfusion; format: functional, tissue-based; how it was run: as §2
[7] = Stability in rat liver S9 fraction at 5 uM after 30 mins by HPLC method; format: ADME, subcellular; conditions: s9, 0.5 h
Rattus norvegicus [8] = assay: Cardioprotective activity against Sprague-Dawley rat ischemia reperfusion-induced arrhythmia model assessed as ventricular fibrillation time at 1 mg/kg, iv administered 5 mins before ischemia (reference value: 95.3 +/- 13 sec); format: functional
Rattus norvegicus [9] = assay: Toxicity in Sprague-Dawley rat ischemia reperfusion-induced arrhythmia model assessed as mortality at 3 mg/kg, iv administered 5 mins before ischemia (reference value: 60%); format: organism-based; conditions: in vivo
Rattus norvegicus [10] = assay: Toxicity in Sprague-Dawley rat ischemia reperfusion-induced arrhythmia model assessed as mortality at 1 mg/kg, iv administered 5 mins before ischemia (reference value: 60%); format: organism-based; conditions: in vivo
Rattus norvegicus [11] = assay: Cardioprotective activity against Sprague-Dawley rat ischemia reperfusion-induced arrhythmia model assessed as ventricular fibrillation time at 3 mg/kg, iv administered 1 min before reperfusion (reference value: 96.3 +/- 24.1 sec); format: functional
Rattus norvegicus [12] = assay: Toxicity in Sprague-Dawley rat ischemia reperfusion-induced arrhythmia model assessed as mortality at 3 mg/kg, iv administered 1 min before reperfusion (reference value: 75%); format: organism-based; conditions: in vivo
Rattus norvegicus [13] = assay: Cardioprotective activity against Sprague-Dawley rat ischemia reperfusion-induced arrhythmia model assessed as ventricular fibrillation time at 3 mg/kg, iv administered 5 mins before ischemia (reference value: 95.3 +/- 13 sec); format: functional
Jurkat [14] = assay: Cytoprotective activity against Z-VAD-induced necroptosis in human Jurkat cells assessed as increase in cell viability at 30 uM incubated for 1 hr followed by Z-VAD stimulation by phase contrast microscopy; format: functional, cell-based
How it was run: (§3)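 Jurkat necroptosis induced with FasL (100 ng/mL, 20 h) together with Z-VAD (100 μM) or cycloheximide (5 μM). Test agents were run at 10 μM alongside a necroptosis inhibitor at 30 μM. Viability read by AlamarBlue; morphology examined by phase-contrast imaging.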

Jurkat [15] = assay: Cytoprotective activity against FasL-induced necroptosis in human Jurkat cells assessed as increase in cell viability at 30 uM incubated for 1 hr followed by FasL stimulation measured after 20 hrs by Alamar blue assay; format: functional, cell-based; how it was run: as §3
Jurkat [16] = assay: Cytoprotective activity against FasL-induced necroptosis in human Jurkat cells assessed as increase in cell viability at 30 uM incubated for 1 hr followed by FasL stimulation measured after 20 hrs by phase contrast microscopy; format: functional, cell-based; how it was run: as §3
Jurkat [17] = assay: Cytoprotective activity against Z-VAD-induced necroptosis in human Jurkat cells assessed as increase in cell viability at 30 uM incubated for 1 hr followed by Z-VAD stimulation by Alamar blue assay; format: functional, cell-based; how it was run: as §3
HL-60 [18] = assay: Cytoprotective activity against H2O2-induced necrosis in human HL60 cells assessed as increase in cell viability at 1 to 10 uM incubated for 1 hr followed by H2O2 stimulation measured after 3 hrs by Alamar blue assay; format: functional, cell-based; how it was run: as §1
Jurkat [19] = assay: Cytoprotective activity against CHX-induced necroptosis in human Jurkat cells assessed as increase in cell viability at 30 uM incubated for 1 hr followed by CHX stimulation by Alamar blue assay; format: functional, cell-based; how it was run: as §3
Jurkat [20] = assay: Cytoprotective activity against CHX-induced necroptosis in human Jurkat cells assessed as increase in cell viability at 30 uM incubated for 1 hr followed by CHX stimulation by phase contrast microscopy; format: functional, cell-based; how it was run: as §3
Heart [21] = assay: Cardioprotective activity against Langendorff isolated Sprague-Dawley rat heart ischemia-reperfusion injury model assessed as improvement in LVDP at 0.3 uM administered for 10 mins as infusion followed by 30 mins of global ischemia and 60 mins of reperfusion; format: functional, tissue-based; how it was run: as §2
Heart [22] = assay: Cardioprotective activity against Langendorff isolated Sprague-Dawley rat heart ischemia-reperfusion injury model assessed as suppression of creatine kinase release at 0.3 uM administered for 10 mins as infusion followed by 30 mins of global ischemia and 60 mins of reperfusion; format: functional, tissue-based; how it was run: as §2
HL-60 [23] = assay: Cytoprotective activity against H2O2-induced apoptosis in human HL60 cells assessed as increase in cell viability at 100 uM incubated for 1 hr followed by H2O2 stimulation measured after 4 hrs by Alamar blue assay; format: functional, cell-based
How it was run: (§4)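 HL-60 cells exposed to low-level H2O2 (30 μM, 4 h) with or without test agent (10 μM) or Z-VAD (100 μM). Viability read by AlamarBlue; morphology by phase-contrast imaging.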

Jurkat [24] = assay: Cytoprotective activity against FasL-induced apoptosis in human Jurkat cells assessed as increase in cell viability at 100 uM incubated for 1 hr followed by FasL stimulation measured after 18 hrs by phase contrast microscopy; format: functional, cell-based
How it was run: (§5)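 Jurkat cells exposed to FasL (100 ng/mL, 18 h) with or without test agent (10 μM) or Z-VAD (100 μM). Viability measured by AlamarBlue and morphology by phase-contrast imaging.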

HL-60 [25] = assay: Cytoprotective activity against camptothecin-induced apoptosis in human HL60 cells assessed as increase in cell viability at 100 uM incubated for 1 hr followed by camptothecin stimulation measured after 6 hrs by Alamar blue assay; format: functional, cell-based
How it was run: (§6)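 HL-60 cells given a death inducer with or without test agent (10 μM) or Z-VAD (100 μM). Inducers were actinomycin D 1 μM for 6 h, camptothecin 1 μM for 6 h, etoposide 100 μM for 4 h, FasL 100 ng/mL for 18 h, H2O2 100 μM for 3 h, and TBHP 30 μM for 3 h. Viability read by AlamarBlue.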

HL-60 [26] = assay: Cytoprotective activity against H2O2-induced apoptosis in human HL60 cells assessed as increase in cell viability at 100 uM incubated for 1 hr followed by H2O2 stimulation measured after 4 hrs by phase contrast microscopy; format: functional, cell-based; how it was run: as §4
HL-60 [27] = assay: Cytoprotective activity against Fas ligand-induced apoptosis in human HL60 cells assessed as increase in cell viability at 100 uM incubated for 1 hr followed by Fas ligand stimulation measured after 18 hrs by Alamar blue assay; format: functional, cell-based; how it was run: as §6
Jurkat [28] = assay: Cytoprotective activity against FasL-induced apoptosis in human Jurkat cells assessed as increase in cell viability at 100 uM incubated for 1 hr followed by FasL stimulation measured after 18 hrs by Alamar blue assay; format: functional, cell-based; how it was run: as §5
HL-60 [29] = assay: Cytoprotective activity against etoposide-induced apoptosis in human HL60 cells assessed as increase in cell viability at 100 uM incubated for 1 hr followed by etoposide stimulation measured after 4 hrs by Alamar blue assay; format: functional, cell-based; how it was run: as §6
HL-60 [30] = assay: Cytoprotective activity against actinomycin D-induced apoptosis in human HL60 cells assessed as increase in cell viability at 100 uM incubated for 1 hr followed by actinomycin D stimulation measured after 6 hrs by Alamar blue assay; format: functional, cell-based; how it was run: as §6
HL-60 [31] = assay: Cytoprotective activity against TBHP-induced necrosis in human HL60 cells assessed as increase in cell viability at 100 uM incubated for 1 hr followed by TBHP stimulation measured after 3 hrs by Alamar blue assay; format: functional, cell-based
HL-60 [32] = assay: Cytoprotective activity against H2O2-induced necrosis in human HL60 cells assessed as increase in cell viability at 100 uM incubated for 1 hr followed by H2O2 stimulation measured after 3 hrs by Alamar blue assay; format: functional, cell-based; how it was run: as §6
HL-60 [33] = assay: Cytoprotective activity against H2O2-induced necrosis in human HL60 cells assessed as increase in cell viability at 10 to 100 uM incubated for 1 hr followed by H2O2 stimulation measured after 3 hrs by Alamar blue assay; format: functional, cell-based; how it was run: as §1

SMILES: CN1C(=O)C(c2c[nH]c3ccccc23)=C(c2cn(CCCN)c3ccccc23)C1=O
- IC50 (H9c2 [1]): 3000 nM
- Activity (H9c2 [2]): Toxic

SMILES: CCCCCCNC1=C(c2cn(C)c3ccccc23)C(=O)N(C)C1=O
- IC50 (HL-60 [3]): 380 nM

SMILES: CN1C(=O)C(NCCO)=C(c2cn(C)c3ccccc23)C1=O
- IC50 (HL-60 [3]): 1300 nM

SMILES: CN1C(=O)C(NCCCO)=C(c2cn(C)c3ccccc23)C1=O
- IC50 (HL-60 [3]): 1900 nM

SMILES: Cn1cnc(N)c2ncnc1-2
- Activity (HL-60 [4]): inactive

SMILES: CN1C(=O)C(NCCCCN)=C(c2cn(C)c3ccccc23)C1=O
- IC50 (HL-60 [3]): 1300 nM

SMILES: CN1C(=O)C(NCCN)=C(c2cn(C)c3ccccc23)C1=O [listing 1 of 2 here]
- Activity (Heart [5]): Active
- Activity (Heart [6]): Active

SMILES: CN1C(=O)C(NCCN)=C(c2cn(C)c3ccccc23)C1=O [listing 2 of 2 here]
- IC50 (H9c2 [1]): 4900 nM
- Stability [7]: Stable
- IC50 (HL-60 [3]): 1000 nM
- Activity (H9c2 [2]): Non-Toxic

SMILES: CN1C(=O)C(NCCN)=C(c2cn(C)c3ccccc23)C1=O.Cl
- Time (Rattus norvegicus [8]): 38.2 s
- mortality (Rattus norvegicus [9]): 0%
- mortality (Rattus norvegicus [10]): 20%
- Time (Rattus norvegicus [11]): 57 s
- mortality (Rattus norvegicus [12]): 20%
- Time (Rattus norvegicus [13]): 0 s

SMILES: CN1C(=O)C(Cc2c[nH]c3ccccc23)NC1=S (configuration not stated)
- Activity (Jurkat [14]): Active
- Activity (Jurkat [15]): Active
- Activity (Jurkat [16]): Active
- Activity (Jurkat [17]): Active
- Activity (HL-60 [18]): inactive
- Activity (Jurkat [19]): Active
- Activity (Jurkat [20]): Active

SMILES: CN1C(=O)C(NCCCCO)=C(c2cn(C)c3ccccc23)C1=O
- IC50 (HL-60 [3]): 1100 nM

SMILES: CCCNC1=C(c2cn(C)c3ccccc23)C(=O)N(C)C1=O
- IC50 (H9c2 [1]): 4400 nM
- Stability [7]: Unstable
- IC50 (HL-60 [3]): 440 nM
- Activity (Heart [21]): Active
- Activity (H9c2 [2]): Non-Toxic
- Activity (Heart [22]): Active

SMILES: COC(=O)C[C@H](NC(=O)[C@H](C)NC(=O)[C@@H](NC(=O)OCc1ccccc1)C(C)C)C(=O)O (Cbz-Val-Ala-Asp(OMe)-OH)
- Activity (HL-60 [23]): Active
- Activity (Jurkat [24]): Active
- Activity (HL-60 [25]): Active
- Activity (HL-60 [26]): Active
- Activity (HL-60 [27]): Active
- Activity (Jurkat [28]): Active
- Activity (HL-60 [29]): Active
- Activity (HL-60 [30]): Active
- Activity (HL-60 [31]): inactive
- Activity (HL-60 [32]): inactive

SMILES: CN1C(=O)C(NCCCN)=C(c2cn(C)c3ccccc23)C1=O
- IC50 (HL-60 [3]): 1300 nM

SMILES: O=C1NCCc2c(OCCCCN3CCCCC3)cccc21
- Activity (HL-60 [33]): inactive

SMILES: CCCCNC1=C(c2cn(C)c3ccccc23)C(=O)N(C)C1=O
- IC50 (HL-60 [3]): 420 nM

SMILES: CNC1=C(c2cn(C)c3ccccc23)C(=O)N(C)C1=O
- IC50 (HL-60 [3]): 910 nM

From ChEMBL document CHEMBL4251693, “Indolylmaleimide Derivative IM-17 Shows Cardioprotective Effects in Ischemia-Reperfusion Injury” (ACS Med Chem Lett, 2018)
